Measured values: article PMC7935732 (Targeted Oncology, 2021)

What was measured:
[1] = tested on: Chinese patients with advanced and/or metastatic cancers; experiment: Safety and tolerability; type: in vivo, human
Method in brief: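 Safety set: all patients with ≥ 1 dose. Patient-reported AEs were collected during treatment; chemistry, hematology and urinalysis were done at protocol time points. Laboratory and non-laboratory AEs were graded by CTCAE v4.0 and summarized by cohort.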

[2] = tested on: breast cancer; settings: larger population, including MONARCH plus; cited from earlier work

CCN1CCN(Cc2ccc(Nc3ncc(F)c(-c4cc(F)c5nc(C)n(C(C)C)c5c4)n3)nc2)CC1 [abemaciclib]
Hyponatraemia TEAE ([1]; Grade 3, 200 mg (n = 13)): 0 n (%) | Leukopenia (white blood cell count decreased) TEAE ([1]; Grade 3, 200 mg (n = 13)): 3 (23.1) n (%) | Lung infection TEAE ([1]; Grade 3, 200 mg (n = 13)): 0 n (%) | Malaise TEAE ([1]; Grade 3, 200 mg (n = 13)): 0 n (%) | Muscular weakness TEAE ([1]; Grade 3, 200 mg (n = 13)): 0 n (%) | Neutropenia (neutrophil count decreased) TEAE ([1]; Grade 3, 200 mg (n = 13)): 3 (23.1) n (%) | Patients with ≥ 1 TEAE of Grade ≥ 3 ([1]; Grade 3, 200 mg (n = 13)): 6 (46.2) n (%) | Thrombocytopenia (platelet count decreased) TEAE ([1]; Grade 3, 200 mg (n = 13)): 2 (15.4) n (%) | Vomiting TEAE ([1]; Grade 3, 200 mg (n = 13)): 0 n (%) | Anemia TEAE ([1]; Grade 3, Total (n = 25)): 2 (8.0) n (%) | Blood bilirubin increased TEAE ([1]; Grade 3, Total (n = 25)): 1 (4.0) n (%) | Diarrhea TEAE ([1]; Grade 3, Total (n = 25)): 4 (16.0) n (%) | Hyponatraemia TEAE ([1]; Grade 3, Total (n = 25)): 2 (8.0) n (%) | Leukopenia (white blood cell count decreased) TEAE ([1]; Grade 3, Total (n = 25)): 3 (12.0) n (%) | Lung infection TEAE ([1]; Grade 3, Total (n = 25)): 1 (4.0) n (%) | Malaise TEAE ([1]; Grade 3, Total (n = 25)): 1 (4.0) n (%) | Muscular weakness TEAE ([1]; Grade 3, Total (n = 25)): 1 (4.0) n (%) | Neutropenia (neutrophil count decreased) TEAE ([1]; Grade 3, Total (n = 25)): 8 (32.0) n (%) | Patients with ≥ 1 TEAE of Grade ≥ 3 ([1]; Grade 3, Total (n = 25)): 14 (56.0) n (%) | Thrombocytopenia (platelet count decreased) TEAE ([1]; Grade 3, Total (n = 25)): 5 (20.0) n (%) | Vomiting TEAE ([1]; Grade 3, Total (n = 25)): 0 n (%) | Anemia TEAE ([1]; Grade 4, 150 mg (n = 12)): 0 n (%) | Blood bilirubin increased TEAE ([1]; Grade 4, 150 mg (n = 12)): 0 n (%) | Diarrhea TEAE ([1]; Grade 4, 150 mg (n = 12)): 0 n (%) | Embolism TEAE ([1]; Grade 4, 150 mg (n = 12)): 0 n (%) | Hyponatraemia TEAE ([1]; Grade 4, 150 mg (n = 12)): 0 n (%) | Leukopenia (white blood cell count decreased) TEAE ([1]; Grade 4, 150 mg (n = 12)): 0 n (%) | Lung infection TEAE ([1]; Grade 4, 150 mg (n = 12)): 0 n (%) | Malaise TEAE ([1]; Grade 4, 150 mg (n = 12)): 0 n (%) | Muscular weakness TEAE ([1]; Grade 4, 150 mg (n = 12)): 0 n (%) | Neutropenia (neutrophil count decreased) TEAE ([1]; Grade 4, 150 mg (n = 12)): 0 n (%) | Patients with ≥ 1 TEAE of Grade ≥ 3 ([1]; Grade 4, 150 mg (n = 12)): 1 (8.3) n (%) | Thrombocytopenia (platelet count decreased) TEAE ([1]; Grade 4, 150 mg (n = 12)): 1 (8.3) n (%) | Vomiting TEAE ([1]; Grade 4, 150 mg (n = 12)): 1 (8.3) n (%) | Anemia TEAE ([1]; Grade 4, 200 mg (n = 13)): 0 n (%) | Blood bilirubin increased TEAE ([1]; Grade 4, 200 mg (n = 13)): 0 n (%) | Diarrhea TEAE ([1]; Grade 4, 200 mg (n = 13)): 0 n (%) | Embolism TEAE ([1]; Grade 4, 200 mg (n = 13)): 3 (23.1) n (%) | Hyponatraemia TEAE ([1]; Grade 4, 200 mg (n = 13)): 0 n (%) | Leukopenia (white blood cell count decreased) TEAE ([1]; Grade 4, 200 mg (n = 13)): 0 n (%) | Lung infection TEAE ([1]; Grade 4, 200 mg (n = 13)): 0 n (%) | Malaise TEAE ([1]; Grade 4, 200 mg (n = 13)): 0 n (%) | Muscular weakness TEAE ([1]; Grade 4, 200 mg (n = 13)): 0 n (%) | Neutropenia (neutrophil count decreased) TEAE ([1]; Grade 4, 200 mg (n = 13)): 0 n (%) | Patients with ≥ 1 TEAE of Grade ≥ 3 ([1]; Grade 4, 200 mg (n = 13)): 3 (23.1) n (%) | Thrombocytopenia (platelet count decreased) TEAE ([1]; Grade 4, 200 mg (n = 13)): 0 n (%) | Vomiting TEAE ([1]; Grade 4, 200 mg (n = 13)): 0 n (%) | Anemia TEAE ([1]; Grade 4, Total (n = 25)): 0 n (%) | Blood bilirubin increased TEAE ([1]; Grade 4, Total (n = 25)): 0 n (%) | Diarrhea TEAE ([1]; Grade 4, Total (n = 25)): 0 n (%) | Hyponatraemia TEAE ([1]; Grade 4, Total (n = 25)): 0 n (%) | Leukopenia (white blood cell count decreased) TEAE ([1]; Grade 4, Total (n = 25)): 0 n (%) | Lung infection TEAE ([1]; Grade 4, Total (n = 25)): 0 n (%) | Malaise TEAE ([1]; Grade 4, Total (n = 25)): 0 n (%) | Muscular weakness TEAE ([1]; Grade 4, Total (n = 25)): 0 n (%) | Neutropenia (neutrophil count decreased) TEAE ([1]; Grade 4, Total (n = 25)): 0 n (%) | Patients with ≥ 1 TEAE of Grade ≥ 3 ([1]; Grade 4, Total (n = 25)): 4 (16.0) n (%) | Thrombocytopenia (platelet count decreased) TEAE ([1]; Grade 4, Total (n = 25)): 1 (4.0) n (%) | Vomiting TEAE ([1]; Grade 4, Total (n = 25)): 1 (4.0) n (%) | Alanine aminotransferase increased, TEAE any grade ([1]; Total (n = 25)): 7 (28.0) n (%) | Anemia, TEAE any grade ([1]; Total (n = 25)): 12 (48.0) n (%) | Bilirubin increased, TEAE any grade ([1]; Total (n = 25)): 5 (20.0) n (%) | Blood creatinine increased, TEAE any grade ([1]; Total (n = 25)): 14 (56.0) n (%) | Cough, TEAE any grade ([1]; Total (n = 25)): 8 (32.0) n (%) | Decreased appetite, TEAE any grade ([1]; Total (n = 25)): 15 (60.0) n (%) | Diarrhea, TEAE any grade ([1]; Total (n = 25)): 20 (80.0) n (%) | Leukopenia (white blood cell count decreased), TEAE any grade ([1]; Total (n = 25)): 16 (64.0) n (%) | Localized edema, TEAE any grade ([1]; Total (n = 25)): 5 (20.0) n (%) | Malaise, TEAE any grade ([1]; Total (n = 25)): 13 (52.0) n (%) | Nausea, TEAE any grade ([1]; Total (n = 25)): 9 (36.0) n (%) | Neutropenia (neutrophil count decreased), TEAE any grade ([1]; Total (n = 25)): 19 (76.0) n (%) | Patients with ≥ 1 TEAE (any grade) ([1]; Total (n = 25)): 25 (100.0) n (%) | Thrombocytopenia (platelet count decreased), TEAE any grade ([1]; Total (n = 25)): 11 (44.0) n (%) | Vomiting, TEAE any grade ([1]; Total (n = 25)): 8 (32.0) n (%) | Discontinuation of study treatment due to diarrhea or neutropenia ([1]; all treated patients): No patient discontinued | ECG data or vital signs findings ([1]; all treated patients): No clinically meaningful findings | Febrile neutropenia ([1]; all treated patients): No febrile neutropenia was reported | Diarrhea Grade 4 or 5 ([1]; all treated patients (n = 25)): not reported | Diarrhea of Grade 3 ([1]; all treated patients (n = 25)): 4 patients | Patients reporting at least one TEAE of any grade ([1]; all treated patients (n = 25)): 100% | Patients who died on treatment due to AE (respiratory failure) ([1]; all treated patients (n = 25)): 4.0% | Patients who discontinued treatment due to AEs ([1]; all treated patients (n = 25)): 16% | Patients with TEAE of Grade 4 in severity ([1]; all treated patients (n = 25)): 16.0% | Thrombocytopenia TEAE of Grade ≥ 3 ([1]; all treated patients (n = 25)): 24% | Neutropenia TEAE of Grade ≥ 3 ([1]; all treated patients (n = 25), all Grade 3): 32% | Patients reporting serious adverse events (SAEs) ([1]; in total (n = 25)): 24.0% | Patients with 3 or more episodes of diarrhea ([1]; of the 20 patients experiencing diarrhea): 7 patients | Incidence of embolism [2]: less than 5%
